Screening data: PubChem, ICCB-Longwood Screening Facility, Harvard Medical School
Rows were chosen to be rich in hits. Some 0.3% of all compounds tested hit in one or more screens of this group.
LANA-nucl inh – inhibitors of KSHV LANA binding to nucleosomes; z-score (no concentration beside the values); AID 720717; 0.3% of 51,000 active; FITC-LANA1-23 / chicken nucleosome fluorescence polarization; active compounds read low;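 active means both repeat wells score below -2 in polarization z-score versus plate sample wells, excluding overly bright wells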
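Assay system: FITC-LANA peptide and chicken nucleosomes; input: 240 nM purified chicken nucleosomes (480 nM peptide binding sites), final; also added: 50 nM FITC-LANA1-23 probe; medium: TEN-BT buffer, pH 7.5; doses: pin-transferred compound, 100 nL; times: 10–45 min, room temperature; technique: fluorescence polarization; replication: duplicates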
Ab BasE inh – BasE siderophore biosynthesis inhibition | purified BasE, fluorescence polarization binding displacement | 0.1% of 84,000 active | inhibition, % (test concentration not listed); in the data active means inhibition above about 25%, passing the limit was not always enough;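 further: 0% = negative plate control signal and 100% = positive plate control signal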
The depositor's hits bear a star; x = no result shown; ! = not active in a repeat.

SMILES	LANA-nucl inh	Ab BasE inh
CC12NC(=O)CN1CCc1ccccc12 (centres undefined)	-0.107	4.8
COc1ccc(C2NCCc3[nH]cnc32)cc1OC (centres undefined)	-0.439	1.9
CC[n+]1c(-c2ccccc2)c2cc(N)ccc2c2ccc(N)cc21	-6.03*	3.8
CCOc1cc(C=C2C(=O)N(C)C(=S)N(C)C2=O)ccc1OC(C)C(=O)O (centres undefined)	0.223	2.5
Cc1c(P(=S)(N2CCOCC2)N2CCOCC2)cc(C#N)n1C	x	2.6
CCn1cc(C=C2C(=O)NC(=O)NC2=O)c2ccccc21	-3.24*	1.9
C=CCn1cc(C=C2C(=O)NC(=O)NC2=O)c2ccccc21	-2.45*	3.5
N#CC(c1c[nH]c2ccccc12)N1CCCC1 (centres undefined)	x	-4.6
CC[C@@]1(O)C(=O)OCc2c1cc1n(c2=O)Cc2cc3ccccc3nc2-1	0.0175	-3.3
C[C@@]12C[C@H](O)CCN1CCc1ccccc12	-2.38*	5.7
CCN1C[C@]2(C)CC[C@H](O)C34C5C[C@H]6C(O)C5[C@](O)(C[C@@H]6OC)C(CC32)[C@@H]14 (some centres undefined)	-0.363	-1.7
CC[C@@]1(O)C(=O)OCc2c1cc1n(c2=O)Cc2cc3c(O)cccc3nc2-1	-3.07*!	9.0
CCN(CC)C(=O)c1ccc(N2C(=O)C3C4C=CC(C4)C3C2=O)cc1 (centres undefined)	0.702	-0.7
O=C1NC(=O)C(=Cc2ccccc2)C(=O)N1	0.209	-1.1
CN(C)C(=O)Oc1cccc2cccnc12	-0.685	0.3
O=C1NC(=O)C(=Cc2cn(Cc3ccccc3)c3ccccc23)C(=O)N1	x	3.4
CC(=O)Oc1ccc(Cl)c2cccnc12	0.177	30.4*
O=c1c2ccccc2[nH]c(=S)n1-c1ccccc1	-0.511	-0.2
Cc1cccc(N=C2SCCN2C)c1C	x	-0.5
O=c1c2ccccc2nc(-c2ccco2)n1-c1ccc(Cl)cc1	-0.776	0.6
C1=C(c2cccnc2)Nc2ncnn2C1c1cccs1 (centres undefined)	-8.79*	21.2
CN1C(=O)/C(=C/c2ccc(I)o2)C(=O)NC1=S	0.567	40.8*
N#C/C(=C\c1ccccc1)C(=O)O	x	3.6
C=CCN1C(=O)/C(=C/c2ccco2)C(=O)NC1=S	0.374	8.9
